# This is a sample that favours compounds with a hit; in the whole collection about 1.9% have one here.
# Rpn11 block: Rpn11 (human) deubiquitinase inhibition. O00487. human 26S proteasome, Ub4-pepOG fluorescence polarization; 20S core pre-blocked with epoxomicin. inhibition, % at 20 µM. 0.59% of 360,000 active;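 active = inhibition at 20 µM, scaled to each plate's controls, above about 33%, limit read from the data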
# NadD inh: NadD (S. aureus) enzyme inhibition; purified NadD enzyme, colorimetric absorbance read-out; inhibition, % at 20 µM; 0.78% of 360,000 active; AID 602399; in the data active = inhibition above about 26%
# Xi reactivation: X-chromosome reactivation activator | XiGFP mouse fibroblasts, % GFP-positive cells imaging, 3 d; cells co-treated with 5-aza-dC sensitizer; scaled so ellipticine positive control = 100% | activation, % at 7.58 µM | 0.055% of 360,000 active;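 active = mean normalized replicate activation at least 10% and every replicate at or above 10%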;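 note: 0% = median of on-plate neutral control wells and 100% = ellipticine 6 µM median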
#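 Material: XiGFP fibroblasts, SV40-immortalized. Buffer or medium: DMEM plus 5-aza-dC sensitizer. Compound: single concentration per compound, delivered by pin transfer. Times: 3 days compound exposure. Controls: ellipticine 6 µM.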
# Rin1 Abl inh: human Rin1-Abl interaction inhibition; P00519+Q13671; TR-FRET Rin1/Abl binding, biochemical; inhibition, % at 7.35 µM; 0.4% of 360,000 active; AID 588664; in the data active = inhibition above about 5%, passing the limit was not always enough
# ABHD5 PLIN5 PPI: ABHD5-PLIN5 protein interaction inhibition; Q00G26+Q8WTS1; Split G. princeps luciferase complementation, luminescence, 4 h; inhibition, % at 4 µM; 0.78% of 360,000 active;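 active = inhibition above the mean inhibition across every tested compound plus 3 SD, cut at about 22% in these data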;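 note: 0% = DMSO only wells and the 100% control is not disclosed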
# Rpn11 inh conf: Rpn11 inhibition confirmation, single concentration. shares compounds with Rpn11 block. AID 602318. inhibition, % at 20 µM. 29% of 1,900 active. purified human 26S proteasome, Ub4-pepOG fluorescence polarization; proteasome pretreated with epoxomicin
# MMP-2 counter: counter-screen for RPN11 inhibitors: inhibition of human MMP-2; shares compounds with Rpn11 block; recombinant MMP-2, FRET peptide cleavage fluorescence; inhibition, % at 20 µM; 4% of 1,900 active; AID 602330;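 note: human MMP-2 activated beforehand with APMA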
# Thrombin inh: blocks bovine thrombin, flagging nonselective RPN11 hits; shares compounds with Rpn11 block; bovine thrombin cleavage of Ub4-pepOG, fluorescence polarization; inhibition, % at 20 µM; 13% of 1,900 active; AID 602333;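 active = mean inhibition at least 40% at 20 µM, or signal 3 deviations below plate average, so some actives read negative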;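 note: plate controls were thrombin with DMSO for no effect and buffer wells lacking thrombin for full effect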
# Target sequence (P00735 whole entry, looked up): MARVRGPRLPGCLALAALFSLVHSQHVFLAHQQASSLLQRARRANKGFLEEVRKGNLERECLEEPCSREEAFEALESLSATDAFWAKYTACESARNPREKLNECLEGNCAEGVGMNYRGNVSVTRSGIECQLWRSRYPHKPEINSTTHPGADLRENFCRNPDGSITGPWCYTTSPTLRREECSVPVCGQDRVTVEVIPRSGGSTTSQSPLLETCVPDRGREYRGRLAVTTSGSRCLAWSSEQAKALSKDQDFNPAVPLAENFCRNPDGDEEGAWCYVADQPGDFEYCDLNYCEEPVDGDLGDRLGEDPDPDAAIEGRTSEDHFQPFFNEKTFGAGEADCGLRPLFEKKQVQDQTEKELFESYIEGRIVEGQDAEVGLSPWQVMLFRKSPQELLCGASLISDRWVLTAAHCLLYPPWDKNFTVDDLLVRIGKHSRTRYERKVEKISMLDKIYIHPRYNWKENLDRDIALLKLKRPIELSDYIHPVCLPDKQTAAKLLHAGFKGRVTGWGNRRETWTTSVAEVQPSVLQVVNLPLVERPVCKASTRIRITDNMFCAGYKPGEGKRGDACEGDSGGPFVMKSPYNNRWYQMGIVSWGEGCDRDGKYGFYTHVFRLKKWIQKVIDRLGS
# Active calls of the source: *; i = inactive; . = not tested or not shown; + = active, no number. Cut-off read from the data, not from the text of the source, unless noted: active = inhibition above about 40%; inactive = the rest.
SMILES,Rpn11 block,NadD inh,Xi reactivation,Rin1 Abl inh,ABHD5 PLIN5 PPI,Rpn11 inh conf,MMP-2 counter,Thrombin inh
Cc1ccc2oc(=O)c3cc(C(=O)NCCN4CCN(C)CC4)sc3c2c1,8.3,-5.8,0.2,-5.8,4.4,.,.,.
Cc1ccc(CSc2sc(C(=O)c3ccccc3)c(N)c2C#N)cc1,80.6*,6.3,.,-3.3,-11.2,-4.3,3.9,-5.4
CCCCCCCCCCCCCCC(O)C[N+](C)(CCO)CCO (stereo not drawn),82.6*,5.3,0.0,2.4,18.6,42.3*,-21.2,-27.3
CCCCCCCC(=O)OCC(O)CO (stereo not drawn),25.4,2.7,0.2,3.2,-2.6,.,.,.
Cc1cc(C(=O)OCC(=O)NC2CCCCC2C)c2ccccc2n1 (stereo not drawn),-14.4,2.7,0.2,0.0,-1.9,.,.,.
CCOC(=O)c1noc(C)c1C(=O)Nc1cccc(F)c1,82.7*,7.4,.,1.9,6.7,-1.0,-41.3,0.8
CCC(CC)C(=O)c1c[nH]c(C(=O)NCc2cccs2)c1,70.7*,0.6,0.0,0.0,-9.7,-16.7,-36.3,-5.7
COc1ccc2c3c(n(C)c2c1)[C@H](CO)N(C(=O)c1ccc(F)cc1)CC31CCN(C(=O)c2ccc(F)cc2)CC1,.,.,0.3,.,.,.,.,.
CC(=O)Nc1nonc1NC(C)=O,-1.4,-1.7,.,-2.4,1.1,.,.,.
O=C(N/N=C/c1ccccc1)c1ccc(CN2C(=O)c3cccc4cccc2c34)cc1,+,15.2,-0.1,-3.8,-4.8,198.8*,-11.7,-0.6
COc1cc(/C=N/NC(=O)c2cccnc2)ccc1OCC(=O)Nc1ccccc1Cl,142.2*,-5.6,0.3,4.0,-4.0,+,i,-9.2
Cc1cc(=O)oc2cc(OCC(=O)c3ccc4c(c3)NC(=O)CO4)ccc12,45.0*,3.4,0.0,1.1,1.7,2.7,-23.6,-5.8
CO[C@@H]1CN(C)C(=O)c2ccc(NS(C)(=O)=O)cc2OC[C@H](C)N(Cc2ccccc2)C[C@@H]1C,.,.,1.0,.,.,.,.,.
Cc1cc(F)ccc1S(=O)(=O)Nc1ccc(C(=O)N2CCCCC2)cc1,1.8,-0.5,0.0,6.9,-2.4,.,.,.
COc1ccccc1S(=O)(=O)N1CC[C@@H]2[C@H](CO)N(C)c3ccc(C#Cc4cccc(F)c4)cc3[C@@H]21,.,.,0.0,.,.,.,.,.
O=C(CSc1nc2ccccc2o1)Nc1nc2c(s1)CCCC2,96.4*,0.5,4.4,-2.1,-1.3,48.8*,-21.1,33.0
COc1ccc2c3c([nH]c2c1)[C@@H](CO)N(C(C)=O)CC31CCN(C(=O)CN2CCOCC2)CC1,.,.,0.1,.,.,.,.,.
O=C(Cc1cccc2ccccc12)N/N=C/c1ccc(O)c([N+](=O)[O-])c1,-3.0,-4.5,0.1,3.7,4.4,.,.,.
COc1cc(/C=C(\C#N)C(=O)Nc2cc(C(F)(F)F)ccc2Cl)ccc1OCC(=O)Nc1cccc(C(F)(F)F)c1,80.5*,6.0,0.1,-2.5,2.4,58.7*,6.0,38.7
NC1=NC[C@@H](CC2CCCCC2)N1CCc1cc(C(F)(F)F)cc(C(F)(F)F)c1,71.8*,9.4,.,-0.6,-4.2,8.9,-5.9,-22.1
COc1cccc(/C=N/NC(=O)c2cc3cc([N+](=O)[O-])ccc3s2)c1O,62.1*,43.0*,0.1,-2.0,-0.4,34.0,-22.8,-18.8
Cc1cc(C)c(-c2nc3ccccc3s2)[nH]1,59.9*,4.6,-0.1,0.9,8.2,-6.5,-6.1,-0.2
N#Cc1ccc(-c2cccnc2)nc1SCC(=O)Nc1sc2c(c1C#N)CCC2,48.0*,13.6,.,-4.5,1.0,26.4,8.8,20.4
CCCNC(=O)[C@@H]1[C@@H](CO)[C@@H]2Cn3c(ccc(/C=C/c4ccccc4)c3=O)[C@@H]2N1CC,.,.,-0.1,.,.,.,.,.
CN1CCN(/N=C/c2ccc(-c3ccc([N+](=O)[O-])cc3Cl)o2)CC1,59.8*,-13.3,0.0,-10.8,15.5,13.8,-29.6,8.6
SMILES,Rpn11 block,NadD inh,Xi reactivation,Rin1 Abl inh,ABHD5 PLIN5 PPI,Rpn11 inh conf,MMP-2 counter,Thrombin inh
CC(C)NC(=O)N(C)C[C@@H]1Oc2ccc(NS(C)(=O)=O)cc2C(=O)N(C)C[C@@H]1C,.,.,0.2,.,.,.,.,.
Cc1cc(-c2nn(-c3ccccc3F)cc2CN2CCCC(CO)C2)c(C)s1 (stereo not drawn),1.0,-4.3,0.1,-1.0,-5.6,.,.,.
COc1cccc(NC(=O)N(C)C[C@@H]2OCc3cn(nn3)CCCC(=O)N([C@H](C)CO)C[C@@H]2C)c1,.,.,-0.3,.,.,.,.,.
COc1ccccc1NC(=O)CSc1c2c(nc3ccccc13)CCC2,-1.4,-1.5,.,-1.2,0.7,.,.,.
CC=Cc1ccc2n(c1=O)C[C@H]1[C@H](CO)[C@@H](C(=O)NCC)[C@@H]2N1Cc1nccs1 (mixture of isomers),.,.,0.5,.,.,.,.,.
CN(C)C(=O)C[C@H]1C[C@@H]2c3cc(NS(=O)(=O)c4ccccc4)ccc3O[C@@H]2[C@H](CO)O1,.,.,0.1,.,.,.,.,.
COc1ccc2c3c([nH]c2c1)[C@@H](CO)N(C(=O)c1cnccn1)CC31CN(S(C)(=O)=O)C1,.,.,0.0,.,.,.,.,.
O=C1CCCCn2nncc2COC[C@H](Cc2ccccc2)N1,.,.,-0.1,.,.,.,.,.
COc1ccc(S(=O)(=O)Nc2ccc3c(c2)CC(=O)N([C@H](C)CO)C[C@H](C)[C@@H](CN(C)Cc2ccc(C(=O)Nc4ccccc4N)cc2)O3)cc1,.,.,0.2,.,.,.,.,.
CCOc1cc(C(c2c(C)[nH][nH]c2=O)c2c(C)[nH][nH]c2=O)ccc1OS(=O)(=O)c1ccc(C)cc1,103.1*,10.6,.,-1.0,-11.0,20.1,16.3,-13.2
Clc1cccc(-c2nc3ccc(Br)cn3c2Cc2ccccc2)c1,49.9*,8.1,0.0,-3.8,-11.6,35.3,11.0,8.1
CN(CCC#N)C(=O)COC(=O)c1ccc2c(=O)n3c(nc2c1)CCC3,1.8,-7.3,5.6,1.8,1.7,.,.,.
Cc1cc(C)c2c(=O)[nH]c(=O)n(Cc3ccccc3)c2n1,79.6*,-2.3,.,4.0,5.1,94.8*,29.5,49.9*
O=C(NCCCN1CCOCC1)c1cc2c(=O)[nH]c3ccccc3c2s1,57.6*,-3.1,.,-5.9,8.0,-4.9,-21.9,-7.9
O=C(c1ccccc1)N1CC[C@@H]2[C@H]1c1cc(-c3ccc(F)cc3)ccc1N[C@@H]2CO,.,.,0.3,.,.,.,.,.
CCC(=O)N1CC2(C1)CN(C(=O)Nc1ccccc1F)[C@H](CO)c1c2c2ccc(OC)cc2n1C,.,.,-0.1,.,.,.,.,.
